Entries after “also recorded” stand apart in the source; their conditions may differ.
Columns and labels:
[1] = test system: Cx26/Cx32T junctional channels; assay: Parachute assay for gap junctional communication; assay type: cell-based, rat; details: n = 4–9
Method in brief: (§1)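 Parachute dye-coupling assay. Connexin-expressing HeLa donor cells were labelled for 30 min at 37°C with 10 µM CM-DiI plus 5 µM calcein-AM, washed in PBS/glucose, trypsinized and seeded at ~1:150 onto semi-confluent unlabelled receiver monolayers. Cells attached for 3 h at 37°C with extracellular taurine. Calcein-positive receivers per DiI-labelled donor were averaged and normalized to control cultures.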

[2] = test system: nontagged Cx26 junctional channels; assay: Parachute assay for gap junctional communication; assay type: cell-based; details: n = 4–9; for Intercellular calcein transfer: extracellular taurine, normalized to control
Method in brief: as §1

Cx26CL (15N-labeled) = assay: 1H-15N HSQC NMR interaction; assay type: binding, rat; details: 10 µM Cx26CL, pH 7.0, 42°C, 6% LPPG, 20 mM MES
Cx26/Cx32T hemichannels = assay: Hemichannel calcein uptake by HeLa cells; assay type: cell-based, rat; details: extracellular taurine, low [Ca2+]ex; n = 3
[3] = test system: heteromeric Cx26T/Cx32 hemichannels; assay: TSF liposome hemichannel activity; assay type: biochemical, rat
Method in brief: (§2)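 Rat connexins carrying a C-terminal thrombin-site–HA(HN)6 tag were expressed in Tet-On HeLa (1 µg/ml dox, 48 h). Hemichannels were octylglucoside-solubilized, anti-HA immunopurified and reconstituted into PC/PS/rhod-PE liposomes entrapping urea buffer. Taurine was present in iso-osmolar urea/sucrose gradients (300,000 gav, 3 h, 37°C). Bands were followed by rhod-PE fluorescence, densities by refractometry at 25°C. Lower-band fraction was Poisson-corrected and normalized to the preparation maximum.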

Cx26CL–Cx26CT complex = assay: 1H-15N HSQC NMR, effect of taurine on CL–CT complex; assay type: binding, rat; details: pH 7.0, 42°C
[4] = test system: the different tagged connexin hemichannels other than Cx26/Cx32T; assay: Hemichannel calcein uptake by HeLa cells; assay type: cell-based, rat; details: extracellular taurine, low [Ca2+]ex; n = 3
[5] = test system: hemichannels that contained connexin26 (Cx26), homomeric or with Cx32 (heteromeric); details: cytoplasmic concentrations; ref Tao and Harris, 2004; cited from earlier work
[6] = test system: untagged heteromeric Cx26/Cx32 hemichannels; assay: TSF liposome hemichannel activity, untagged; assay type: biochemical; details: with AS treatment
[7] = test system: homomeric Cx32Tc hemichannels; assay: TSF liposome hemichannel activity, tag cleaved; assay type: biochemical, rat
Method in brief: (§3)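 Tagged rat hemichannels were anti-HA immunopurified from dox-induced Tet-On HeLa, then cleaved with 2 U thrombin for 18 h at 4°C, leaving LVPR at the C-terminus. They were reconstituted by gel filtration into rhod-PE-labelled liposomes in urea buffer, then centrifuged for 3 h at 37°C through iso-osmolar urea/sucrose gradients containing aminosulfonate. Band densities were read by refractometry. Lower-band fraction was Poisson-corrected, normalized per preparation and pooled.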

[8] = test system: homomeric Cx26Tc hemichannels; assay: TSF liposome hemichannel activity, tag cleaved; assay type: biochemical, rat; details: 10 mM taurine; tag cleaved (LVPR left); n = 5–8
Method in brief: as §3

[9] = test system: heteromeric Cx26/Cx32T hemichannels; assay: TSF liposome hemichannel activity; assay type: biochemical, rat; details: taurine-exposed liposomes
Method in brief: as §2

[10] = test system: Cx26T/Cx32 junctional channels; assay: Parachute assay for gap junctional communication; assay type: cell-based, rat; details: extracellular taurine; normalized to control; n = 4–9
[11] = test system: heteromeric Cx26/Cx32Tc hemichannels; assay: TSF liposome hemichannel activity, tag cleaved; assay type: biochemical, rat
Method in brief: as §3

[12] = 37°C; source not given; cited from earlier work
[13] = test system: Cx32T junctional channels; assay: Parachute assay for gap junctional communication; assay type: cell-based, rat; details: extracellular taurine; normalized to control; n = 4–9
Method in brief: as §1

[14] = test system: heteromeric Cx26Tc/Cx32 hemichannels; assay: TSF liposome hemichannel activity, tag cleaved; assay type: biochemical, rat
Method in brief: as §3

[15] = test system: homomeric Cx26T hemichannels; assay: TSF liposome hemichannel activity; assay type: biochemical, rat
Method in brief: as §2

Cx26T/Cx32 hemichannels = assay: Hemichannel calcein uptake by HeLa cells; assay type: cell-based, rat; details: extracellular taurine, low [Ca2+]ex; n = 3
[16] = test system: untagged homomeric Cx26 hemichannels; assay: TSF liposome hemichannel activity, untagged; assay type: biochemical; details: with AS treatment
[17] = test system: Cx26CT–^biotCL3 interaction; assay: CT+CL peptide-binding assay; set-up: species or system rat
[18] = test system: nontagged Cx26 hemichannels; assay: Hemichannel calcein uptake by HeLa cells; assay type: cell-based; details: extracellular taurine, low [Ca2+]ex; n = 3
Method in brief: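 HeLa clone stably expressing nontagged Cx26. Semi-confluent monolayers were washed, then loaded for 30 min at 37°C in low-Ca buffer (0.5 mM CaCl2, 30 mM KCl, 11 mM glucose, Tris pH 7.4) with 100 µM calcein, with or without taurine. Cells were washed in 2 mM Ca buffer and imaged. Dye-containing cells were counted, and each taurine condition was normalized to its own taurine-free control.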

[19] = test system: homomeric Cx32T hemichannels; assay: TSF liposome hemichannel activity; assay type: biochemical, rat; details: taurine-exposed liposomes
Method in brief: as §2

[20] = extracellular HEPES in presence of extracellular taurine
[21] = up to 50 mM of protonated taurine
[22] = 30 mM taurine, 4 mM Cx26CT, 10 µM Cx26CL
[23] = tag cleaved (LVPR left), n = 5–8

O=S(=O)(O)CCN1CCN(CCO)CC1 [HEPES]
Block of taurine effect on junctional channel permeability of calcein [1, 20]: effectively eliminated the taurine effect; also recorded: AS insensitive
Block of taurine effect on junctional calcein transfer [2, 20]: eliminated by HEPES; also recorded: restored AS insensitivity

Cx26CT: peptide with sequence corresponding to the Cx26CT (residues 213–226) (LFIRYCSGKSKRPV)
Interaction with Cx26CL by NMR (resonance peaks affected) (Cx26CL (15N-labeled); 4 mM Cx26CT): more resonance peaks are affected by the Cx26CT than by taurine

NCCS(=O)(=O)O [taurine, β-aminosulfonic acid]
Completeness of inhibition of dye uptake (Cx26/Cx32T hemichannels): not complete
Pore narrowing (intermediate band in TSF) ([3]; taurine-exposed liposomes): do not form intermediate bands
Inhibition of hemichannels (TSF) [3, 21]: not inhibited
Effect on Cx26CL–Cx26CT complex by NMR, Fig. 8 B peaks (Cx26CL–Cx26CT complex; [22]): a negligible effect of taurine on the Cx26CL–Cx26CT complex
Effect on Cx26CL–Cx26CT complex by NMR, Fig. 8 D peaks (Cx26CL–Cx26CT complex; [22]): move to unique positions in the presence of both taurine and the Cx26CT
Effect on Cx26CL–Cx26CT interaction by NMR, Fig. 8 C peaks (Cx26CL–Cx26CT complex; [22]): taurine reverses the Cx26CL–Cx26CT interaction at this position
Mode of action on Cx26CT–Cx26CL interaction (Cx26CL–Cx26CT complex; concluded from NMR): competitive inhibitor of the interaction between Cx26CT and the Cx26CL
Calcein dye uptake [4]: absence of effect
Inhibition of Cx26-containing hemichannels by cytoplasmic AS [5]: inhibitory at cytoplasmic concentrations
Occlusion of hemichannels (TSF band shift from lowest to upper band) [6]: full occlusion of the hemichannels
AS sensitivity of hemichannel activity (TSF) [7, 23]: AS insensitive
Pore narrowing (intermediate band in TSF) ([7]; taurine-exposed liposomes): do not form intermediate bands
AS effect on hemichannel activity (TSF) [8]: remained AS insensitive
Pore narrowing (intermediate band in TSF) [9]: do not form intermediate bands
Interaction with Cx26CL by NMR (resonance peaks affected) (Cx26CL (15N-labeled); 30 mM taurine): taurine interacts with the Cx26CL at some residues (peaks iii and iv)
Intercellular calcein transfer [10]: not in the Cx26T/Cx32 cells or the Cx26T cells
AS sensitivity of hemichannel activity (TSF) [11, 23]: AS sensitive
Pore narrowing (intermediate band in TSF) ([11]; taurine-exposed liposomes): do not form intermediate bands
pKa [12]: 8.8
Intercellular calcein transfer [13]: unchanged compared with controls
AS inhibition of hemichannel activity (TSF) ([14]; 10 mM taurine, tag cleaved (LVPR left), n = 5–8): AS inhibition was restored
Pore narrowing (intermediate band in TSF) ([14]; taurine-exposed liposomes): do not form intermediate bands
Effect on pore diameter (TSF band density) ([15]; 10 mM AS (taurine)): no discernable effect on the pore diameter
Inhibition of hemichannels (TSF) [15, 21]: not inhibited
Calcein dye uptake (Cx26T/Cx32 hemichannels): absence of effect
Occlusion of hemichannels (TSF band shift from lowest to upper band) [16]: full occlusion of the hemichannels
Intercellular calcein transfer ([1]; extracellular taurine, normalized to control): decreased
Taurine concentration for complete dissociation of CL–CT peptides ([17]; 10 µM ^biotCL3, not fit to any standard binding isotherm): ~5 mM
Disruption of CL–CT peptide interaction ([17]; 1 mM taurine, pH 6.5, 10 µM ^biotCL3): Approximately 50%
Effect of taurine on Cx26CT–CL3 interaction ([17]; 10 mM taurine, 10 µM CL peptide): substantial but not complete dissociation; also recorded: substantially reduced
Concentration dependence of disruption of CL–CT interaction ([17]; pH 6.5 and 7.4, 10 µM ^biotCL3): a linear function of the log of taurine concentration
pH dependence of taurine disruption of CL–CT interaction ([17]; pH 6.5 versus 7.4, 10 µM ^biotCL3): substantially greater at the lower pH
Intercellular calcein transfer [2]: markedly reduced
Intercellular calcein transfer ([2]; listed as AS): substantially reduced
Calcein hemichannel uptake [18]: markedly reduced
Pore narrowing (intermediate band in TSF) [19]: do not form intermediate bands

From publication PMC3171079 (The Journal of General Physiology, 2011)
